Data reported in ChEMBL document CHEMBL5325455, “Daphnanes diterpenes from the latex of Hura crepitans L. and their PKCζ-dependent anti-proliferative activity on colorectal cancer cells” (Bioorg Med Chem, 2023).
Activity calls are given as the source filed them. The calls are words filed in the database; no cut-off is given here.

Key:
Caco-2 [1] = assay: Downregulation of PKCalpha expression in human Caco-2 cells at 1 ug/ml incubated for 48 hrs by immunostaining based confocal microscopic analysis; assay type: functional, cell-based; conditions: dose 1.0 µg/ml
In short: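 Caco-2 cells were seeded at 40 000/well and treated for 48 h as in the viability assay. They were fixed in 3.7% PFA for 20 min and permeabilised in HBSS/0.5% Triton X100/1% BSA. Anti-PKCζ (1/50) or anti-PKCα (1/200) was applied overnight at 4°C, then Alexa 488 secondary for 45 min. Phalloidin and Hoechst counterstained the cells before confocal imaging; PKCα signal was quantified by immunofluorescence.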

Caco-2 [2] = assay: Induction of morphological changes in human Caco-2 cells assessed as cellular aggregates formation at 0.125 ug/ml incubated for 48 hrs by Hoechst 3342 and phalloidin staining based confocal microscopic analysis; assay type: functional, cell-based; conditions: dose 0.125 µg/ml
In short: (§1)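 Caco-2 cells (40 000/well) were exposed for 48 h, then fixed in 3.7% PFA and permeabilised with Triton X100/BSA. Actin was stained with phalloidin and nuclei with Hoechst 3342, and cells were viewed by confocal microscopy.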

[3] = target: RAC-alpha serine/threonine-protein kinase (Homo sapiens) (UniProt P31749); assay: Inhibition of AKT in human Caco-2 cells assessed as reduction in phosphorylation at serine 473 residue at 1 ug/ml incubated for 48 hrs by Western blot analysis; assay type: cell-based; conditions: dose 1.0 µg/ml
Sequence of RAC-alpha serine/threonine-protein kinase (Homo sapiens) (P31749 whole entry): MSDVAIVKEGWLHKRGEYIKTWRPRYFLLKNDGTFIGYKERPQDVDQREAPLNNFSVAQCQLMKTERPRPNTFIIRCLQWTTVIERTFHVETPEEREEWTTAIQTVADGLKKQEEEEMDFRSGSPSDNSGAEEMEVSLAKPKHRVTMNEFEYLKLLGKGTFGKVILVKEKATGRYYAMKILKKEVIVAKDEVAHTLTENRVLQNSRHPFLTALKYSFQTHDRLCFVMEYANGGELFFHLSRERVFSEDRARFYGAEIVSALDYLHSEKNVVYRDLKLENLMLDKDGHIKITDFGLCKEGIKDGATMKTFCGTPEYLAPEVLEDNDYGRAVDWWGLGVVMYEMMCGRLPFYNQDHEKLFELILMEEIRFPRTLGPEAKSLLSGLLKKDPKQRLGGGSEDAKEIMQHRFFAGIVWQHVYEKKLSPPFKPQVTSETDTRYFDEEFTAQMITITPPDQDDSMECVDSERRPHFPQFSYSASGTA
In short: (§2)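 Caco-2 cells (0.25 × 10^6/well) were treated at 1 µg/mL for 48 h and lysed in pH 7.4 Tris/NaCl/Triton/EDTA buffer with protease and phosphatase inhibitors. 30 µg protein was run per lane on 4–15% gels and blotted for pSer9-GSK3β, total GSK3β, pSer473-Akt, total Akt and β-catenin, with actin as loading control. Detection was by ECL; n=2, t-test versus DMSO.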

[4] = Cytotoxicity against HIEC-6 cells assessed as inhibition of cell growth at 1 ug/ml incubated for 48 hrs by MTS assay; assay type: toxicity, cell-based; conditions: human, hiec-6, 48 h, dose 1 µg/ml
In short: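 HIEC6 cells were grown in OPTIMEM with GlutaMAX, Hepes and 10 ng/mL EGF and seeded at 60 000/well 48 h before dosing. Cells were exposed to 1 µg/mL for 48 h, and viability was read by MTS absorbance at 490 nm versus DMSO; 3 independent experiments, t-test.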

[5] = target: Glycogen synthase kinase-3 beta (Homo sapiens) (UniProt P49841); assay: Inhibition of GSK3beta in human Caco-2 cells assessed as increase in phosphorylation at serine 9 residue at 1 ug/ml incubated for 48 hrs by Western blot analysis; assay type: cell-based; conditions: dose 1.0 µg/ml; in short: as §2
Sequence of Glycogen synthase kinase-3 beta (Homo sapiens) (P49841 whole entry, looked up): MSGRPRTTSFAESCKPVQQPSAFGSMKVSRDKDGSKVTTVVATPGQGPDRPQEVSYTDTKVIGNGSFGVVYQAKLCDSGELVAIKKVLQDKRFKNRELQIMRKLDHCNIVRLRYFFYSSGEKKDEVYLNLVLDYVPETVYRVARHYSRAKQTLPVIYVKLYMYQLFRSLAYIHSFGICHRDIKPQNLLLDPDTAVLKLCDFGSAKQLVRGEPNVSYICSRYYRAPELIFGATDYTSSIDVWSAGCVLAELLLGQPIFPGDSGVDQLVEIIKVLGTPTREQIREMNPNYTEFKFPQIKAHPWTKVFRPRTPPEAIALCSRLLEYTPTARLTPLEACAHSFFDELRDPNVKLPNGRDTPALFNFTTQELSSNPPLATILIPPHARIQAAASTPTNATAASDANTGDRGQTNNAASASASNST

Caco-2 [6] = assay: Cytostatic activity against human Caco-2 cells assessed as inhibition of cell growth at 1 ug/ml preincubated for 30 mins with CRT0066854 hydrochloride followed by compound addition and measured after 48 hrs by MTS assay; assay type: functional, cell-based; conditions: dose 1.0 µg/ml
In short: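 Caco-2 cells were pretreated for 30 min with CRT0066854 hydrochloride (2.5 µM; 0.625 and 1.25 µM also tested), then given compound at 1 µg/mL for 48 h. MTS absorbance was read at 490 nm relative to DMSO controls; n=3, t-test.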

[7] = test system: Colorectal epithelial cell; assay: Cytostatic activity against human Colorectal epithelial cells isolated from patient with well-differentiated colonic adenocarcinoma cultured as organoids at 1 ug/ml incubated for 48 hrs by CellTiter-Glo luminescence assay; assay type: functional, cell-based; conditions: dose 1.0 µg/ml
In short: (§3)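 Primary colonic epithelial cells (3 control and 2 CRC patients) were expanded as organoids or spheroids in Matrigel with EGF/noggin/Wnt3a/R-spondin medium. Single cells were seeded at 2500/well and allowed 48 h to form colonoids, then exposed for 48 h at 0.01, 0.1 or 1 µg/mL, with 5FdU at 1 µg/mL as positive control. Viability was read by CellTiter-Glo luminescence versus DMSO or medium control.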

[8] = target: Glycogen synthase kinase-3 beta (Homo sapiens) (UniProt P49841); assay: Inhibition of GSK3beta in human Caco-2 cells assessed as increase in phosphorylation at serine 9 residue at 1 ug/ml preincubated for 30 mins with CRT0066854 hydrochloride followed by compound addition and measured after 48 hrs by Western blot analysis; assay type: cell-based; conditions: dose 1.0 µg/ml
In short: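 Caco-2 cells were pretreated with 2.5 µM CRT0066854 hydrochloride for 30 min, then treated at 1 µg/mL for 48 h. Lysates (30 µg protein) were immunoblotted for pSer9-GSK3β and total GSK3β, with actin loading control and ECL detection; n=2.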

[9] = test system: Colorectal epithelial cell; assay: Cytostatic activity against human Colorectal epithelial cells isolated from left colon of patient with sigmoido-vaginal fistula for diverticulitis cultured as organoids at 1 ug/ml incubated for 48 hrs by CellTiter-Glo luminescence assay; assay type: functional, cell-based; conditions: dose 1.0 µg/ml; in short: as §3
Caco-2 [10] = assay: Effect on phosphorylated MEK at Ser217/221 level in human Caco-2 cells at 1 ug/ml measured after 48 hrs by Western blot analysis; assay type: functional, cell-based; conditions: dose 1.0 µg/ml
In short: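 Caco-2 cells (0.25 × 10^6/well) were treated at 1 µg/mL for 48 h, with or without 30 min pretreatment with 2.5 µM CRT0066854. Lysates (30 µg protein) were blotted for pSer217/221-MEK and total MEK, with actin as loading control. Detection was by ECL; n=2, t-test versus DMSO.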

Caco-2 [11] = assay: Induction of morphological changes in human Caco-2 cells assessed as reorganization of epithelial tissue architecture at 1 ug/ml incubated for 48 hrs by Hoechst 3342 and phalloidin staining based confocal microscopic analysis; assay type: functional, cell-based; conditions: dose 1.0 µg/ml; in short: as §1
[12] = Cytostatic activity against human Colorectal epithelial cells isolated from patient with well-differentiated colonic adenocarcinoma cultured as organoids assessed as inhibition of cell growth at 0.1 ug/ml incubated for 48 hrs by CellTiter-Glo luminescence assay relative to control; assay type: functional; in short: as §3
Caco-2 [13] = assay: Cytotoxicity against human Caco-2 cells assessed as cell death; assay type: functional, cell-based
[14] = test system: Colorectal epithelial cell; assay: Cytostatic activity against human Colorectal epithelial cells isolated from left colon of patient with recurrent diverticulitis cultured as organoids at 1 ug/ml incubated for 48 hrs by CellTiter-Glo luminescence assay; assay type: functional, cell-based; conditions: dose 1.0 µg/ml; in short: as §3
Caco-2 [15] = assay: Cytostatic activity against human Caco-2 cells assessed as inhibition of cell growth at 1 ug/ml preincubated for 15 mins with PKCalpha inhibitor, Go6976 followed by compound addition and measured after 48 hrs by MTS assay; assay type: functional, cell-based; conditions: dose 1.0 µg/ml
In short: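 Caco-2 cells (40 000/well) were pretreated with 0.2 µM Gö6976 for 15 min, then given compound at 1 µg/mL for 48 h. MTS absorbance was read at 490 nm and activity calculated relative to DMSO controls; triplicates, 1–3 independent experiments, two-way ANOVA.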

Caco-2 [16] = assay: Induction of morphological changes in human Caco-2 cells at 1 ug/ml preincubated for 30 mins with CRT0066854 hydrochloride followed by compound addition and measured after 48 hrs by Hoechst 3342 and phalloidin staining based confocal microscopic analysis; assay type: functional, cell-based; conditions: dose 1.0 µg/ml
In short: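 CRT0066854 hydrochloride (2.5 µM) was added to Caco-2 cells 30 min before compound at 1 µg/mL. After 48 h, nuclei and actin cytoskeleton were labelled and confocal views taken with a 20X objective; duplicates from one experiment.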

[17] = test system: Colorectal epithelial cell; assay: Cytostatic activity against human Colorectal epithelial cells isolated from patient with well-differentiated colonic adenocarcinoma and undergone nine courses of chemotherapy cultured as organoids at 1 ug/ml incubated for 48 hrs by CellTiter-Glo luminescence assay; assay type: functional, cell-based; conditions: dose 1.0 µg/ml; in short: as §3
Caco-2 [18] = assay: Effect on beta-catenin protein expression in human Caco-2 cells at 1 ug/ml incubated for 48 hrs by Western blot analysis; assay type: functional, cell-based; conditions: dose 1.0 µg/ml; in short: as §2
Caco-2 [19] = assay: Induction of apoptosis in human Caco-2 cells assessed as increase in active caspase 3 level; assay type: functional, cell-based
Caco-2 [20] = assay: Upregulation of AKT protein expression in human Caco-2 cells at 1 ug/ml incubated for 48 hrs by Western blot analysis; assay type: functional, cell-based; conditions: dose 1.0 µg/ml; in short: as §2

SMILES	Activity (Caco-2 [1])	Activity (Caco-2 [2])	inhibition [3]	Activity [4]	inhibition [5]	Activity (Caco-2 [6])	Activity [7]	inhibition [8]	Activity [9]	Activity (Caco-2 [10])	Activity (Caco-2 [11])	inhibition at 0.1 µg/mL [12]	Activity (Caco-2 [13])	Activity [14]	Activity (Caco-2 [15])	Activity (Caco-2 [16])	Activity [17]	Activity (Caco-2 [18])	Activity (Caco-2 [19])	Activity (Caco-2 [20])
C=C(C)[C@]12C[C@@H](C)[C@@]34O[C@](/C=C/[C@@H]5O[C@H]5CCCCCCCCC)(O[C@@H]1[C@@H]3[C@@H]1O[C@]1(CO)[C@@H](O)[C@]1(O)C(=O)C(C)=C[C@H]14)O2	Active	Active	Active	Non-Toxic	Active	inactive	Active	inactive	Active	inactive	Active	40%	inactive	Active	Active	inactive	Active	inactive	inactive	Active
C=C(C)[C@]12C[C@@H](C)[C@@]34O[C@](/C=C/C=C/CCCCCCCCC)(O[C@@H]1[C@@H]3[C@@H]1O[C@]1(CO)[C@@H](O)[C@]1(O)C(=O)C(C)=C[C@H]14)O2	Active	Active	Active	Non-Toxic	Active	inactive	Active	inactive	Active	inactive	Active	40%	inactive	Active	Active	inactive	Active	inactive	inactive	Active
